Source: ChEMBL document CHEMBL4007470, “Discovery of a 2'-fluoro-2'-C-methyl C-nucleotide HCV polymerase inhibitor and a phosphoramidate prodrug with favorable properties” (Bioorg Med Chem Lett, 2017)

Key:
[1] = test system: Hepatitis C virus; assay: Antiviral activity against HCV genotype 4a infected in human HuH7 cells by luciferase reporter gene assay; type: functional, cell-based, Hepacivirus hominis; settings: Hepatitis C virus, genotype 4a, Huh-7
[2] = test system: Hepatitis C virus; assay: Antiviral activity against HCV genotype 1a infected in human HuH7 cells by luciferase reporter gene assay; type: functional, cell-based, Hepacivirus hominis, subtype 1a; settings: Hepatitis C virus, subtype 1a, Huh-7
[3] = test system: Hepatitis C virus; assay: Antiviral activity against HCV genotype 1b infected in human HuH7 cells by luciferase reporter gene assay; type: functional, cell-based, Hepacivirus hominis; settings: Hepatitis C virus, genotype 1b, Huh-7
In short: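 Luciferase-reporter genotype 1b subgenomic replicon in Huh-7 cells; EC50 is concentration giving 50% inhibition. Values are averages of at least three repeats.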

[4] = Half life in human intestinal S9 fractions at 2 uM by LC-MS/MS analysis; type: ADME, Intestine
In short: (§1)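 Compound at 2 μM incubated with S9 fractions at 37 °C for 90 min with NADPH and UDPGA. Quenched with aqueous acetonitrile/methanol containing internal standard and analysed by LC-MS/MS. Half-life from an exponential fit assuming first-order kinetics. Hepatic extraction predicted from half-life using the well-stirred model.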

[5] = Hepatic extraction in hamster liver S9 fractions at 2 uM by LC-MS/MS analysis; type: ADME; settings: cricetinae, liver S9 fractions; read-out: ERH; in short: as §1
[6] = Hepatic extraction in human liver S9 fractions at 2 uM by LC-MS/MS analysis; type: ADME; settings: liver S9 fractions, read-out: ERH; in short: as §1
[7] = Half life in hamster intestinal S9 fractions at 2 uM by LC-MS/MS analysis; type: ADME, Intestine; settings: cricetinae, intestinal S9 fractions
[8] = Half life in hamster plasma at 2 uM by LC-MS/MS analysis; type: ADME, cell-free; settings: cricetinae
In short: (§2)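 Compound at 2 μM incubated in plasma at 37 °C for up to 4 h. Aliquots quenched with 9 volumes of acetonitrile containing internal standard, then centrifuged. Supernatant analysed by LC-MS/MS.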

[9] = Half life in human plasma at 2 uM by LC-MS/MS analysis; type: ADME, cell-free; in short: as §2
[10] = test system: RNA-directed RNA polymerase (Hepacivirus hominis), O39930 [UNDEFINED MUTATION]; assay: Inhibition of HCV genotype 1b wild-type NS5B RNA dependent RNA polymerase S282T mutant relative to control; settings: Hepatitis C virus subtype 1b
[11] = Inhibition of HCV genotype 1b wild-type NS5B RNA dependent RNA polymerase; design: species or system Hepatitis C virus subtype 1b

Row | Structure (SMILES) | EC50 [1] [µM] | EC50 [2] [µM] | EC50 [3] [µM] | further results
1 | CC[C@H](C)OC(=O)C1(NP(=O)(OC[C@H]2O[C@@H](c3cnc4c(N)ncnn34)[C@](C)(F)[C@@H]2O)Oc2ccccc2)CCC1 (stereo not given in full) | 2.1 | 18.8 | 16.1 | 
2 | CC[C@H](C)OC(=O)C(C)(C)NP(=O)(OC[C@H]1O[C@@H](c2cnc3c(N)ncnn23)[C@](C)(F)[C@@H]1O)Oc1ccccc1 (stereo not given in full) | 3.6 | 36 | > 88 | 
3 | CC[C@@H](C)OC(=O)[C@H](C)NP(=O)(OC[C@H]1O[C@@H](c2cnc3c(N)ncnn23)[C@](C)(F)[C@@H]1O)Oc1ccccc1 (stereo not given in full) | 0.37 | 0.53 | 0.56 | 
4 | CC[C@H](C)OC(=O)[C@H](C)NP(=O)(OC[C@H]1O[C@@H](c2cnc3c(N)ncnn23)[C@](C)(F)[C@@H]1O)Oc1ccccc1 (stereo not given in full) | 0.46 | 0.81 | 0.67 | 
5 | CC[C@@H](C)OC(=O)C(C)(C)NP(=O)(OC[C@H]1O[C@@H](c2cnc3c(N)ncnn23)[C@](C)(F)[C@@H]1O)Oc1ccccc1 (stereo not given in full) | 1.1 | 28.7 | > 88 | 
6 | CCOC(=O)[C@@H](NP(=O)(OC[C@H]1O[C@@H](c2cnc3c(N)ncnn23)[C@](C)(F)[C@@H]1O)Oc1ccccc1)C(C)(C)C (stereo not given in full) | > 88 | > 88 | > 88 | 
7 | CC(C)(C)COC(=O)C1(NP(=O)(OC[C@H]2O[C@@H](c3cnc4c(N)ncnn34)[C@](C)(F)[C@@H]2O)Oc2ccccc2)CCC1 (stereo not given in full) | 77.8 | 72.4 | > 88 | 
8 | COCCOC(=O)C1(NP(=O)(OC[C@H]2O[C@@H](c3cnc4c(N)ncnn34)[C@](C)(F)[C@@H]2O)Oc2ccccc2)CCC1 (stereo not given in full) | 1.5 | 3.4 | 6.1 | 
9 | CC(C)OC(=O)[C@@H](C)NP(=O)(OC[C@H]1O[C@@H](c2cnc3c(N)ncnn23)[C@](C)(F)[C@@H]1O)Oc1ccccc1 (stereo not given in full) | 58.1 | > 88 | > 88 | half-life at 2 µM [4]: > 13.2 h; hepatic extraction ratio at 2 µM [5]: 0.85; hepatic extraction ratio at 2 µM [6]: 0.17; half-life at 2 µM [7]: 6.92 h; half-life at 2 µM [8]: 11.2 h; half-life at 2 µM [9]: 6.33 h
10 | CC[C@@H](C)OC(=O)[C@@H](C)NP(=O)(OC[C@H]1O[C@@H](c2cnc3c(N)ncnn23)[C@](C)(F)[C@@H]1O)Oc1ccccc1 (stereo not given in full) | > 88 | > 88 | > 88 | 
11 | CC(C)OC(=O)[C@@H](NP(=O)(OC[C@H]1O[C@@H](c2cnc3c(N)ncnn23)[C@](C)(F)[C@@H]1O)Oc1ccccc1)C(C)C (stereo not given in full) | > 88 | > 88 | > 88 | 
12 | CCOC(=O)[C@@H](NP(=O)(OC[C@H]1O[C@@H](c2cnc3c(N)ncnn23)[C@](C)(F)[C@@H]1O)Oc1ccccc1)C(C)C (stereo not given in full) | 11.2 | 35.2 | 37.6 | 
13 | C[C@@]1(F)[C@H](O)[C@@H](COP(=O)(O)OP(=O)(O)OP(=O)(O)O)O[C@H]1c1ccc2c(N)ncnn12 |  |  | > 89 | fold change (FC) [10]: 2.8; IC50 [11]: 0.046 µM
14 | CCOC(=O)CC[C@H](NP(=O)(OC[C@H]1O[C@@H](c2cnc3c(N)ncnn23)[C@](C)(F)[C@@H]1O)Oc1ccccc1)C(=O)OCC (stereo not given in full) | 0.83 | 1.2 | 3.4 | 
15 | COCCOC(=O)C(C)(C)NP(=O)(OC[C@H]1O[C@@H](c2cnc3c(N)ncnn23)[C@](C)(F)[C@@H]1O)Oc1ccccc1 (stereo not given in full) | 0.82 | 4.3 | 6.2 | 
16 | CCOC(=O)[C@H](CCCCNC(C)=O)NP(=O)(OC[C@H]1O[C@@H](c2cnc3c(N)ncnn23)[C@](C)(F)[C@@H]1O)Oc1ccccc1 (stereo not given in full) | 86.2 | 60.5 | > 88 | 
17 | CCOC(=O)[C@H](CCCCN)NP(=O)(OC[C@H]1O[C@@H](c2cnc3c(N)ncnn23)[C@](C)(F)[C@@H]1O)Oc1ccccc1 (stereo not given in full) | 62.5 | > 88 | > 88 | 
18 | CCOC(=O)C[C@H](NP(=O)(OC[C@H]1O[C@@H](c2cnc3c(N)ncnn23)[C@](C)(F)[C@@H]1O)Oc1ccccc1)C(=O)OCC (stereo not given in full) | 2.3 | 3.3 | 8.6 | 
